In ChEMBL document CHEMBL1649147, “Antistaphylococcal activity of dihydrophthalazine antifolates, a family of novel antibacterial drugs” (2009):
In brackets after ≈: the same amount, converted by molar mass.

Columns and labels:
Staphylococcus aureus [1] = assay: Antibacterial activity against methicillin-resistant and vancomycin-resistant Staphylococcus aureus VRS1 after 50 passages by agar dilution method; format: functional
Method in brief: (§1)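 Daily serial passage for up to 50 days at 35°C for 24 h in 1 ml MHB. […] Each transfer used 10 µl from the tube nearest the MIC (1–2 dilutions below) with the same turbidity as the drug-free control. […] MICs were measured by agar dilution, with changes given as log2 steps.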

[2] = tested on: Staphylococcus epidermidis; assay: Antibacterial activity against methicillin-susceptible coagulase-negative Staphylococcus epidermidis 051 after 50 passages by agar dilution method; format: functional
Method in brief: (§2)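 Daily serial passage for up to 50 days at 35°C for 24 h in 1 ml MHB. Each transfer used 10 µl from the tube nearest the MIC (1–2 dilutions below) with the same turbidity as the drug-free control. MICs were measured by agar dilution, with changes given as log2 steps.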

[3] = tested on: Staphylococcus epidermidis; assay: Antibacterial activity against methicillin-susceptible coagulase-negative Staphylococcus epidermidis 057 after 50 passages by agar dilution method; format: functional; method in brief: as §2
[4] = tested on: Staphylococcus epidermidis; assay: Antibacterial activity against methicillin-resistant coagulase-negative Staphylococcus epidermidis 197 after 50 passages by agar dilution method; format: functional; method in brief: as §2
[5] = tested on: Staphylococcus epidermidis; assay: Antibacterial activity against methicillin-resistant, vancomycin-intermediate coagulase-negative Staphylococcus epidermidis 225 after 50 passages by agar dilution method; format: functional; method in brief: as §1
[6] = tested on: Staphylococcus epidermidis; assay: Antibacterial activity against methicillin-resistant, Linezolid non-susceptible coagulase-negative Staphylococcus epidermidis 345 after 50 passages by agar dilution method; format: functional; method in brief: as §2
Staphylococcus aureus [7] = assay: Antibacterial activity against methicillin-susceptible Staphylococcus aureus by agar dilution method; format: functional
Method in brief: (§3)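 Agar dilution on Mueller-Hinton agar per CLSI guidelines. S. aureus ATCC 29213 and E. faecalis ATCC 29212 were run with each set, and test MICs were accepted only when the control strains fell within acceptable ranges.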

Staphylococcus aureus [8] = assay: Antibacterial activity against methicillin-resistant Staphylococcus aureus by agar dilution method; format: functional; method in brief: as §3
Staphylococcus aureus [9] = assay: Antibacterial activity against Tmp-susceptible Staphylococcus aureus by agar dilution method; format: functional
Method in brief: (§4)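 MICs by agar dilution on Mueller-Hinton agar following CLSI guidelines. S. aureus ATCC 29213 and E. faecalis ATCC 29212 were run as quality controls with each set, and test-strain MICs were kept only if control MICs fell within acceptable ranges.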

Staphylococcus aureus [10] = assay: Antibacterial activity against Tmp-resistant Staphylococcus aureus by agar dilution method; format: functional; method in brief: as §4
Staphylococcus aureus [11] = assay: Antibacterial activity against Tmp-susceptible coagulase-negative Staphylococcus aureus by agar dilution method; format: functional; method in brief: as §4
Staphylococcus aureus [12] = assay: Antibacterial activity against methicillin-susceptible Staphylococcus aureus ATCC 29213 by broth macrodilution method; format: functional; settings: ATCC29213
Staphylococcus aureus [13] = assay: Antibacterial activity against methicillin-susceptible Staphylococcus aureus 505 by broth macrodilution method; format: functional
Staphylococcus aureus [14] = assay: Antibacterial activity against methicillin-resistant Staphylococcus aureus ATCC 43300 by broth macrodilution method; format: functional; settings: ATCC43300
Staphylococcus aureus [15] = assay: Antibacterial activity against methicillin-resistant Staphylococcus aureus 145 by broth macrodilution method; format: functional
Staphylococcus aureus [16] = assay: Antibacterial activity against methicillin-resistant Staphylococcus aureus 507 by broth macrodilution method; format: functional
Staphylococcus aureus [17] = assay: Antibacterial activity against vancomycin-resistant Staphylococcus aureus VRS1 by broth macrodilution method; format: functional
Method in brief: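 Michigan VRSA strain, one of 12 staphylococci later used in time-kill studies. MIC was determined by broth macrodilution and reported in μg/ml.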

[18] = tested on: Staphylococcus epidermidis; assay: Antibacterial activity against methicillin-susceptible coagulase-negative Staphylococcus epidermidis 051 by broth macrodilution method; format: functional
[19] = tested on: Staphylococcus epidermidis; assay: Antibacterial activity against methicillin-susceptible coagulase-negative Staphylococcus epidermidis 057 by broth macrodilution method; format: functional
[20] = tested on: Staphylococcus epidermidis; assay: Antibacterial activity against methicillin-resistant coagulase-negative Staphylococcus epidermidis 074 by broth macrodilution method; format: functional
[21] = tested on: Staphylococcus epidermidis; assay: Antibacterial activity against methicillin-resistant coagulase-negative Staphylococcus epidermidis 197 by broth macrodilution method; format: functional
[22] = tested on: Staphylococcus epidermidis; assay: Antibacterial activity against methicillin-resistant coagulase-negative Staphylococcus epidermidis 225 by broth macrodilution method; format: functional
[23] = tested on: Staphylococcus epidermidis; assay: Antibacterial activity against methicillin-resistant coagulase-negative Staphylococcus epidermidis 345 by broth macrodilution method; format: functional
Staphylococcus aureus [24] = assay: Antibacterial activity against methicillin-susceptible Staphylococcus aureus ATCC 29213 after 50 passages by agar dilution method; format: functional; settings: ATCC29213; method in brief: as §1
Staphylococcus aureus [25] = assay: Antibacterial activity against methicillin-susceptible, vancomycin-intermediate Staphylococcus aureus 505 by broth macrodilution method; format: functional
Staphylococcus aureus [26] = assay: Antibacterial activity against methicillin-susceptible, vancomycin-intermediate Staphylococcus aureus 505 after 50 passages by agar dilution method; format: functional; method in brief: as §1
Staphylococcus aureus [27] = assay: Antibacterial activity against methicillin-resistant Staphylococcus aureus ATCC 43300 after 50 passages by agar dilution method; format: functional; settings: ATCC43300
Method in brief: (§5)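 Serial passage under drug. Inoculum was ~1 × 10^6 CFU/ml from overnight MHA growth, in 1 ml MHB at 35°C for 24 h. Drug ranged from 4 log2 steps above to 3 log2 steps below the MIC. […] MIC change is given as log2 steps.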

Staphylococcus aureus [28] = assay: Antibacterial activity against methicillin-resistant Staphylococcus aureus 145 after 50 passages by agar dilution method; format: functional; method in brief: as §5
Staphylococcus aureus [29] = assay: Antibacterial activity against methicillin-resistant and vancomycin-resistant Staphylococcus aureus VRS1 by agar dilution method; format: functional; method in brief: as §3
[30] = tested on: Staphylococcus epidermidis; assay: Antibacterial activity against methicillin-resistant, Linezolid non-susceptible coagulase-negative Staphylococcus epidermidis 345 by agar dilution method; format: functional
[31] = tested on: Staphylococcus epidermidis; assay: Antibacterial activity against methicillin-resistant, vancomycin-intermediate coagulase-negative Staphylococcus epidermidis 225 by agar dilution method; format: functional; method in brief: as §3
[32] = tested on: coagulase-negative staphylococci; assay: Antibacterial activity against Tmp-resistant coagulase-negative staphylococci by agar dilution method
[33] = tested on: coagulase-negative staphylococci; assay: Antibacterial activity against Tmp-susceptible coagulase-negative staphylococci by agar dilution method
[34] = tested on: coagulase-negative staphylococci; assay: Antibacterial activity against methicillin-resistant coagulase-negative staphylococci by agar dilution method
[35] = tested on: coagulase-negative staphylococci; assay: Antibacterial activity against methicillin-susceptible coagulase-negative staphylococci by agar dilution method

CN(C)c1ccc(O)c2c1C[C@H]1C[C@H]3[C@H](N(C)C)C(O)=C(C(N)=O)C(=O)[C@@]3(O)C(O)=C1C2=O [MINOCYCLINE]
MIC (Staphylococcus aureus [1]): 2 µg/mL (≈ 4.37 µM) | MIC [2]: 4 µg/mL (≈ 8.74 µM) | MIC [3]: 2 µg/mL (≈ 4.37 µM) | MIC [4]: 2 µg/mL (≈ 4.37 µM) | MIC [5]: 1 µg/mL (≈ 2.19 µM) | MIC [6]: 1 µg/mL (≈ 2.19 µM) | MIC50 (Staphylococcus aureus [7]): 0.125 µg/mL (≈ 0.273 µM) | MIC90 (Staphylococcus aureus [7]): 0.25 µg/mL (≈ 0.546 µM) | MIC50 (Staphylococcus aureus [8]): 0.125 µg/mL (≈ 0.273 µM) | MIC90 (Staphylococcus aureus [8]): 2 µg/mL (≈ 4.37 µM) | MIC50 (Staphylococcus aureus [9]): 0.125 µg/mL (≈ 0.273 µM) | MIC90 (Staphylococcus aureus [9]): 0.25 µg/mL (≈ 0.546 µM) | MIC50 (Staphylococcus aureus [10]): 0.25 µg/mL (≈ 0.546 µM) | MIC90 (Staphylococcus aureus [10]): 8 µg/mL (≈ 17.5 µM) | MIC (Staphylococcus aureus [11]): 0.06 µg/mL (≈ 0.131 µM) | MIC (Staphylococcus aureus [12]): 0.125 µg/mL (≈ 0.273 µM) | MIC (Staphylococcus aureus [13]): 0.125 µg/mL (≈ 0.273 µM) | MIC (Staphylococcus aureus [14]): 0.125 µg/mL (≈ 0.273 µM) | MIC (Staphylococcus aureus [15]): 4 µg/mL (≈ 8.74 µM) | MIC (Staphylococcus aureus [16]): 2 µg/mL (≈ 4.37 µM) | MIC (Staphylococcus aureus [17]): 1 µg/mL (≈ 2.19 µM) | MIC [18]: 0.125 µg/mL (≈ 0.273 µM) | MIC [19]: 0.5 µg/mL (≈ 1.09 µM) | MIC [20]: 0.25 µg/mL (≈ 0.546 µM) | MIC [21]: 0.125 µg/mL (≈ 0.273 µM) | MIC [22]: 0.125 µg/mL (≈ 0.273 µM) | MIC [23]: 0.25 µg/mL (≈ 0.546 µM) | MIC (Staphylococcus aureus [24]): 2 µg/mL (≈ 4.37 µM) | MIC (Staphylococcus aureus [25]): 0.125 µg/mL (≈ 0.273 µM) | MIC (Staphylococcus aureus [26]): 1 µg/mL (≈ 2.19 µM) | MIC (Staphylococcus aureus [27]): 1 µg/mL (≈ 2.19 µM) | MIC (Staphylococcus aureus [28]): 8 µg/mL (≈ 17.5 µM) | MIC (Staphylococcus aureus [29]): 0.5 µg/mL (≈ 1.09 µM) | MIC [30]: 0.5 µg/mL (≈ 1.09 µM) | MIC [31]: 0.125 µg/mL (≈ 0.273 µM) | MIC50 [32]: 0.5 µg/mL (≈ 1.09 µM) | MIC90 [32]: 0.5 µg/mL (≈ 1.09 µM) | MIC50 [33]: 0.125 µg/mL (≈ 0.273 µM) | MIC90 [33]: 1 µg/mL (≈ 2.19 µM) | MIC50 [34]: 0.25 µg/mL (≈ 0.546 µM) | MIC90 [34]: 1 µg/mL (≈ 2.19 µM) | MIC [35]: 0.125 µg/mL (≈ 0.273 µM) | MIC90 [35]: 0.5 µg/mL (≈ 1.09 µM)
